Experimental data from the EternaBench riboswitch data.

Test system: MS2 coat protein
Assay: apparent Kd, MS2 coat protein; higher = weaker binding; RNA-MaP array; FMN 200 µM where present
Summary of the method: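 Designs on Illumina sequencing-chip clusters, transcribed by stalled E. coli RNA polymerase, were exposed to SNAP-549-labelled MS2 coat protein in doubling steps from 0.7 or 1.5 nM up to 3 µM, without and then with constant ligand. The buffer held 100 mM Tris-HCl pH 7.5, 80 mM KCl, 4 mM MgCl2, BSA, DTT, yeast tRNA and Tween-20. Apparent Kd values are medians of filtered per-cluster binding-curve fits to green signal normalised to red-channel RNA signal and control-cluster median Fmax.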

[1] = designed as: OFF switch for flavin mononucleotide, no ligand
[2] = ligand present: flavin mononucleotide, designed as: OFF switch for flavin mononucleotide
[3] = designed as: ON switch for flavin mononucleotide, no ligand
[4] = ligand present: flavin mononucleotide, designed as: ON switch for flavin mononucleotide

| Sequence | apparent Kd [1] [nM] | apparent Kd [2] [nM] | apparent Kd [3] [nM] | apparent Kd [4] [nM] |
| --- | --- | --- | --- | --- |
| UGUCGGAUCAGAGGAUAUUACAUGAGGAUCACCCAUGUAUGAACCAAUAGCUGGAAACAGCAAUGUAAGAAGGCUGCUCCGACA | 11.4 | 160 | – | – |
| CCCAGAGCGUAAGGAUAUACAUGAGGAUCACCCAUGUCUACAAUAAUAGUACUAUAUGAAGUCGUGUAGAAGGUACGCGCAGGU | 41.2 | 119 | – | – |
| CGAAAUGAUAGAGGAUAUGUUUAACAUGAGGAUCACCCAUGUGACAUGGGAUUAAUAUAUAACUUACAGAAGGCUAUUCAAUCG | 38.7 | 52.1 | – | – |
| UGGUACUAGGGAGGAUAUGGGAAGAUACAUGAGGAUCACCCAUGUUUAAGAAUGCUGAGAGGCAACUAGAAGGCCCUAGUACCU | – | – | 439 | 20.9 |
| GGGCCGGUGGAGAAGGAGCUUGCAAAAUGCAUGCUAGGAUAUCCACAUGAGGAUCACCCAUGUGGGAAUAUCUGGUUUUCACAG | 3.98 | 5.05 | – | – |
| GUCGAGUGAGGAUAUGGUGAGUAGUGCCUGAGCGCUGCUCACCAGAAGGCACAUGAGGAUCACCCAUGUAUAGC | – | 29 | – | – |
| GGUACUCAAAGAGUACGGAGUCGAACAUGAGGAUCACCCAUGUAGGAUAUGCGAGUUUUGAAUUUGCAGAAGGACAUUUGCAGC | 9.62 | 11.2 | – | – |
| CUAAAAGUCGAGGAUAUGCACCGGCUUUCUGACGCAGAAGGCGACACAUGAGGAUCACCCAUGUCGGUACGCGA | 13.7 | 15.8 | – | – |
| ACAUGAGGAUCACCCAUGUUGCGAGUAGAAGGCUAUAAGAAACGGGAUGAAGAAAUCCACGCAAUAGAGGAUAUACGAAUUGGA | – | – | 12.1 | 7.78 |
| CGCUGUCAUGCAGGAUAUGCAUUGGAUUACAAUGCAGAAGGGCGAUUACAUGAGGAUCACCCAUGUGUAGACAGUGAACAAGAG | – | – | 124 | 11.4 |
| UAUAUAUAGUAAGGAUAUGUAUAUAGUUUAUAAACAGAAGGUACUGACAUGAGGAUCACCCAUGUUUUAGUGUGGGCAUGUAGA | 77.9 | 99.5 | – | – |
| AUACUAAAUGAAGGAUAUCUAAGCAUACACCUGAGAGAAGGUCAUUUUGACAUGAGGAUCACCCAUGUUGUGGUUAAUGGGUUA | 237 | 225 | – | – |
| GGAUCGAGUGUGAGGAUAUGCUGGUCCUUGGAUCAGCAGAAGGCACAUGAGGAUCACCCAUGUGAAGACGGUCC | 32.3 | 201 | – | – |
| CCCAAACUUGGGCUUGGUGGUGCAUAGGAUAUCCUUGAACAUGAGGAUCACCCAUGUGCAACUGUGGAGAAGGGUGCAGGGCCU | – | – | 362 | 88.4 |
| ACAAAUUAGUGAGGAUAUGCAUAAUUUAUAACUGCAGAAGGCACAAACCUCAAGACAUGAGGAUCACCCAUGUGGAAUAUAGAU | 73 | 182 | – | – |
| CAGGUCUGAGGAUAUCCAUCUUCAUACAUGAGGAUCACCCAUGUUUACCUUUGGGUUUUUGGAGAAGGCAGUUUUU | 188 | 243 | – | – |
| UUGGACGUCGUAGGAUAUGUAGGAUUCUCCUACAUGAGGAUCACCCAUGUUGACAUGGAGGACGGACAGAAGGACGGUGUCCAU | – | – | 14.1 | 5.64 |
| UCACGGGACUGAGGAUAUACAUUUAUUAUUUUUGUAGAAGGCAGAAUGUUAGUUUUUUCACUAUACAUGAGGAUCACCCAUGUU | 27.1 | 19.9 | – | – |
| GGCGGAGACGUUAACAUGAGGAUCACCCAUGUCGAAGGAGAUGAGGAUAUCGCAUACGAUGUAUGUGAGAAGGCAUGGUCUGCC | – | – | 30 | 10.6 |
| CAAUCUCAGAUAGGAUAUAUAGGAUAACUUAAGACCUAACAUGAGGAUCACCCAUGUGAUUAUUCGUAGAAGGAUCAUUGAACU | – | – | 226 | 244 |
